# Screening data from PubChem BioAssay.
# PLAP activator – activators of human placental alkaline phosphatase. hit rate 1.2% among 96,000. P05187. purified PLAP enzyme, luminescent substrate read-out; active compounds read high. activation fold at 20 µM; in the data active = activation fold above about 2
# Target sequence (P05187 whole entry, looked up): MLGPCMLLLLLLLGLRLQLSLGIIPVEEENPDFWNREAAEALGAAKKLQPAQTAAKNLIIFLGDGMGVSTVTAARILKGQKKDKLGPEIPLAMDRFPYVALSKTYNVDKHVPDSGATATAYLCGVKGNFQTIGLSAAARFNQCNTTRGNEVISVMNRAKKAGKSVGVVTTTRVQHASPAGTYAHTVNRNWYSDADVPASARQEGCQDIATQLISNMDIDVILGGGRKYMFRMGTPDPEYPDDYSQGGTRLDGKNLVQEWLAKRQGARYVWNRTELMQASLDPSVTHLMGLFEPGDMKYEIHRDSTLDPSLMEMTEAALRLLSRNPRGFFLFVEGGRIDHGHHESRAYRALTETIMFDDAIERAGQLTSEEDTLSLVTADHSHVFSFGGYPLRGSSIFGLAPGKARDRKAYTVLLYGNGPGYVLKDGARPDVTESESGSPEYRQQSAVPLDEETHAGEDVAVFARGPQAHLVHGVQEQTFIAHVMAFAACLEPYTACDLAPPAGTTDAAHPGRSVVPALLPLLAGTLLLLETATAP
# HePTP inh – human HePTP phosphatase inhibition | hit rate 0.64% among 110,000 | AID 521 | P35236 | recombinant HePTP phosphatase activity, OD absorbance | inhibition, % at 20 µM; in the data active = inhibition above about 50%;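 note: plate controls were vehicle for no effect and reference inhibitor for full effect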
# PostGolgi ctrl – inhibits growth of the yeast control strain; hit rate 5% among 98,000; inhibition, % at 10 µM; efflux-deficient yeast background strain, growth absorbance A615, 16 h
# Ecoli tolC – growth inhibitors of E. coli BW25113 tolC mutant. growth inhibition, % at 10 µM (by protocol). AID 573. hit rate 2.2% among 65,000. OD615;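 active = growth inhibition at or above a cutoff equal to the mean over every tested compound plus 3 SD, cut at about 60% in these data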;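 note: growth measured after 20 h incubation at 37 °C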
#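 Test system: E. coli BW25113 ΔtolC::kan bacteria; incubation: 37 °C, 20 h exposure; medium: LB broth supplemented with 50 µg/mL kanamycin; read-out basis: percent growth inhibition; signal: A615 absorbance measurement; compound: 10 µM final, single dose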
# PostGolgi yeast – growth inhibition of a yeast mutant, post-Golgi transport screen. post-Golgi transport phenotypic cell assay. inhibition, % at 10 µM. hit rate 0.9% among 98,000. AID 739;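 note: yeast cells grown in 1536-well plates; yeast grown about 18 h at 30C before absorbance read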
# Ecoli WT expand – E. coli BW25113 growth inhibition, expanded screen. OD600 absorbance. growth inhibition, % at 100 µM. hit rate 0.15% among 98,000;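 active = growth inhibition above about 50% at one test dose, limit read from the data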;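 note: growth measured after 20 h incubation at 37 °C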
# Active calls of the source: *; x = no result given. Rows were chosen to be rich in hits. Some 5.5% of all compounds tested hit in one or more screens of this group. Cut-off read from the data, not from the text of the source, unless noted: active = inhibition above about 30%; inactive = the rest.
SMILES,PLAP activator,HePTP inh,PostGolgi ctrl,Ecoli tolC,PostGolgi yeast,Ecoli WT expand
O=C(C1CCC1)N1CCc2cc(S(=O)(=O)N3CCc4ccccc4C3)ccc21,x,0,x,34,x,x
CN(C)C(=O)c1cc(Cl)ccc1Sc1cc(Cl)ccc1Cl,1.1,x,56*,x,-4,9
c1ccc(N(c2ccccc2)c2nc(N3CCCC3)nc(-n3ccnc3)n2)cc1,1,5,32*,6,2,5
CN(C)c1ccc(/C=C/C=N/NC(=O)c2ccccc2O)cc1,x,6,x,x,x,x
Cc1nc(N(CCC(N)=O)CCC(N)=O)sc1C,x,4,x,x,x,x
COc1ccc(Cc2nc(-c3ccc(Cl)cc3)no2)cc1,2*,1,10,50,-3,4
Cc1ccc2nc3c(cc(C#N)c(=O)n3-c3nccs3)c(=O)n2c1,1.1,8,31*,-23,4,-6
CCOC(=O)Cc1[nH]nc2c1C(C1C=CCCC1)C(C#N)=C(N)O2 (stereo unspecified),2.1*,11,11,36,-8,-8
Cc1c(C#N)c(=O)ncn1Cc1ccccc1,x,-2,x,x,x,x
CCC(C)c1ccc(OCCCCN2CCOCC2)cc1 (stereo unspecified),1.5,x,23,x,70*,5
CC(Oc1ccc(Cl)cc1Cl)C(=O)Nc1nc(-c2ccc(F)cc2)cs1 (stereo unspecified),x,3,x,x,x,x
COc1ccccc1N1CCN(C(=O)Cc2cccs2)CC1,1.2,10,38*,1,-1,3
CSc1ccc(-c2cc(=O)c3ccccc3o2)cc1,1.2,6,1,61*,1,-12
CC(=O)Oc1c(C=C(C#N)C#N)[nH]c2ccccc12,x,7,x,x,x,x
O=C(C1CCC1)N1CCc2cc(S(=O)(=O)NCCN3CCN(c4ccccc4F)CC3)ccc21,1.3,3,38*,26,-1,-9
Cc1cc2nc(SCc3ccccc3Cl)[nH]c2cc1C,x,7,x,x,x,x
C=C(C)CNC(=S)NNC(=O)c1ccco1,2*,x,9,x,25,9
COc1ccc2nc(NC(=O)CSc3nnnn3C3CCCCC3)sc2c1,1,-6,45*,69*,21,7
O=C(Nc1ccc(Cl)c(C(F)(F)F)c1)c1ccco1,0.9,5,22,98*,0,30
Cc1cccc(Cn2cc(/C=C/[N+](=O)[O-])c3ccccc32)c1,1,x,61*,x,11,-16
Cc1ccc(N(Cc2ccc(C(=O)NCc3ccco3)cc2)S(C)(=O)=O)cc1C,x,-11,x,x,x,x
CC1(C)C(c2ccccc2)=NC(c2ccc(C(F)(F)F)cc2)N1O (stereo unspecified),x,-8,x,x,x,x
S=c1nc(-c2ccccc2)n(Cc2ccco2)c2c1CCCC2,1.1,7,5,-3,-5,3
O=C(NN1C(=O)/C(=C/c2ccccc2)SC1=S)c1cccc(Cl)c1,x,-2,x,x,x,x
O=c1c2c(nc3cc(-c4ccc(Cl)cc4)[nH]n13)CCS2,x,96*,x,x,x,x
SMILES,PLAP activator,HePTP inh,PostGolgi ctrl,Ecoli tolC,PostGolgi yeast,Ecoli WT expand
C=COCCNC(=O)C(=O)Nc1ccc(C)cc1C,x,7,x,x,x,x
Cc1ccc(C)c2[nH]c(=O)c(CN(CC3CCCO3)S(=O)(=O)c3ccc4c(c3)OCCO4)cc12 (stereo unspecified),1,13,3,60*,14,-1
O=C(Nc1cccc(Oc2ccc(C(=O)O)c(C(=O)O)c2)c1)c1ccc(-c2ccccc2)cc1,x,102*,x,x,x,x
CCOc1ccc(N2C(=O)NC(=O)/C(=C\c3ccc(OCC(=O)O)c(Br)c3)C2=O)cc1,x,-2,x,x,x,x
COc1cc2c(cc1OC)C1=NNC(=O)C1=NC(C)(C)C2,x,-2,x,x,x,x
CCCC(=O)Nc1cccc(NC(=O)COc2cc(C)ccc2C(C)C)c1,x,-10,x,x,x,x
O=C(/C=C/c1ccc(-c2ccccc2[N+](=O)[O-])o1)Nc1cccnc1,x,-13,x,x,x,x
CCOc1cc(S(=O)(=O)N2CC=C(c3ccc(F)cc3)CC2)c(OCC)cc1-n1cnnn1,1.2,3,101*,6,0,-22
C=CCn1c(SCC(=O)c2ccc(Cl)s2)nc2ccccc2c1=O,0.8,x,17,x,-3,-2
O=C(CSc1nc2sc3c(c2c(=O)n1Cc1ccco1)CCC3)N1CCc2ccccc21,x,8,x,2,x,x
O=C(O)CCN1C(=O)/C(=C2\C(=O)N(Cc3ccccc3Cl)c3ccccc32)SC1=S,x,102*,x,x,x,x
CCCCc1ccc(NC(=O)C2COc3ccccc3O2)cc1 (stereo unspecified),x,10,x,x,x,x
O=C(c1ccc(C#Cc2ccccc2)o1)N1CCN(c2ccccn2)CC1,1.1,-2,42*,47,-1,-4
O=C(/C=C/c1ccco1)Nc1ccccc1NC(=O)/C=C/c1ccco1,x,31,x,x,x,x
COCCn1c(SCc2nnc(-c3ccccc3)o2)nc2sc3c(c2c1=O)CCC3,1.7,1,96*,20,9,-8
Cc1ccc(-n2c(Cc3cccs3)nnc2SCC(=O)Nc2ccc(S(N)(=O)=O)cc2)cc1,1.3,5,6,19,4,-7
Cc1ccc2oc(-c3ccc(NC(=O)c4ccc(-c5ccc(Cl)cc5)o4)cc3O)nc2c1,x,94*,x,x,x,x
O=C1c2ccccc2C(=O)N1/N=C/c1ccc(Cl)c([N+](=O)[O-])c1,x,3,x,x,x,x
Cc1nn(-c2ccccc2)c2[nH]c(=O)c(CNc3ccc(N4CCOCC4)cc3)cc12,1.7,7,3,-4,-4,-6
COc1ccc(-c2nnc(SC(C)C(=O)Nc3ccc4c(c3)OCCO4)o2)cc1 (stereo unspecified),2.1*,-1,-3,4,6,4
CCN1C(=O)c2ccc(C(=O)NCc3ccccc3)cc2C1=O,1.1,-5,3,-2,42*,-5
O=c1c2c(nc3c(-c4ccc(Cl)cc4)c[nH]n13)CCCC2,1,-3,8,100*,-9,-2
O=C(Nc1ccc2oc(=O)ccc2c1)c1ccco1,0.9,3,4,-27,15,8
Cc1c(C(=O)NCc2cccnc2)oc2ccc(S(=O)(=O)N3CCCCCC3)cc12,1.6,0,42*,48,-1,-10
O=C(NCc1ccccn1)Nc1ccc(Cl)c(Cl)c1,x,10,46*,36,-9,11
SMILES,PLAP activator,HePTP inh,PostGolgi ctrl,Ecoli tolC,PostGolgi yeast,Ecoli WT expand
COc1ccc(NC(=O)c2sc3nccc(=O)n3c2C(=O)O)cc1,x,8,x,x,x,x
CC1CCCC(C)N1C(=O)CN1C(=O)C(C)(C)Oc2ccc(C(=O)NC3CCCC3)cc21 (stereo unspecified),1.5,1,3,-10,-5,8
COc1ccc(Cn2c(=O)n(Cc3ccco3)c(=N)c3c4c(sc32)COC(C)(C)C4)cc1,1.5,-4,15,43,12,4
CSc1ncccc1C(=O)OCc1ccccc1F,1,-8,36*,4,-5,8
CCOC(=O)c1sc(NC(=O)CSc2n[nH]c(-c3ccccc3)n2)c(C#N)c1C,1.7,17,41*,100*,-7,-11
CCOc1ccc(-c2nc(C#N)c(N3CCN(C)CC3)o2)cc1,1.2,12,10,13,3,7
O=C(C1CCCN(S(=O)(=O)c2cccc3nonc23)C1)N1CCC(Cc2ccccc2)CC1 (stereo unspecified),1.4,6,24,30,-3,-10
COC(=O)C1=C(C)N(c2ccc(F)cc2)/C(=C/c2ccc(O)cc2)C1=O,x,10,x,x,x,x
